Laboratory results: ChEMBL document CHEMBL3046179, “Study on the anthraquinones separated from the cultivation of Trichoderma harzianum strain Th-R16 and their biological activity” (J Agric Food Chem, 2009)
pIC50: −log10 of the molar value. Structures can show the parent of a compound that is named as a salt.

Assays:
[1] = test system: Staphylococcus aureus; assay: Antibacterial activity against Staphylococcus aureus using 50 uL of compound solution from 500 ug/mL stock solution after 24 hr by agar disk diffusion method; type: functional
In short: (§1)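 Agar disk diffusion. Plates were spread with 1 mL culture containing 1 × 10^7 CFU: S. aureus and E. coli on tryptic soy agar, B. cereus and P. aeruginosa on nutrient agar. Each 8 mm filter-paper disc was blotted with 50 μL of a 500 μg/mL sample. Kanamycin sulfate 50 μg/mL discs were the positive control. Plates ran 24 h at 37 °C, and inhibition-zone diameter was measured in triplicate.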

[2] = test system: Staphylococcus aureus; assay: Antibacterial activity against Staphylococcus aureus after 24 hr by agar disk diffusion method; type: functional, organism-based; in short: as §1
[3] = test system: Pseudomonas aeruginosa; assay: Antibacterial activity against Pseudomonas aeruginosa using 50 uL of compound solution from 500 ug/mL stock solution after 24 hr by agar disk diffusion method; type: functional; in short: as §1
[4] = test system: Rhizoctonia solani; assay: Antifungal activity against Rhizoctonia solani assessed as growth inhibition at 500 ug/mL after 2 days; type: functional; settings: 48 h, read-out: GI
In short: (§2)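 Rhizoctonia solani plugs were set centrally on PDA dishes holding test sample at 25 to 500 μg/mL. Mycelial diameter (mm) was measured after 2 days, in triplicate.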

[5] = test system: Escherichia coli; assay: Antibacterial activity against Escherichia coli using 50 uL of compound solution from 500 ug/mL stock solution after 24 hr by agar disk diffusion method; type: functional; in short: as §1
[6] = test system: Bacillus cereus; assay: Antibacterial activity against Bacillus cereus using 50 uL of compound solution from 500 ug/mL stock solution after 24 hr by agar disk diffusion method; type: functional; in short: as §1
[7] = test system: Rhizoctonia solani; assay: Antifungal activity against Rhizoctonia solani assessed as inhibition of mycelium growth after 2 days; type: functional, organism-based; in short: as §2
[8] = test system: Botrytis cinerea; assay: Antifungal activity against Botryotinia fuckeliana assessed as growth inhibition at 500 ug/mL after 4 days; type: functional; settings: 96 h, read-out: GI
In short: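 Mycelial plug of B. cinerea was placed at the centre of PDA dishes containing test sample at 25 to 500 μg/mL. Colony diameter (mm) was read after 4 days, in triplicate.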

[9] = test system: Botrytis cinerea; assay: Antifungal activity against Botryotinia fuckeliana as inhibition of mycelium growth after 4 days; type: functional, organism-based
In short: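 Mycelial plugs of the pathogen placed at the centre of PDA Petri dishes holding 10 mL of test sample at 25 to 500 μg/mL. Mycelial diameter (mm) measured after 4 days for B. cinerea. Run in triplicate.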

[10] = test system: Staphylococcus aureus; assay: Antibacterial activity against Staphylococcus aureus at 50 ug/mL after 24 hr by agar disk diffusion method; type: functional; settings: read-out: DIZ
[11] = test system: Pseudomonas aeruginosa; assay: Antibacterial activity against Pseudomonas aeruginosa at 50 ug/mL after 24 hr by agar disk diffusion method; type: functional; settings: read-out: DIZ
[12] = test system: Escherichia coli; assay: Antibacterial activity against Escherichia coli at 50 ug/mL after 24 hr by agar disk diffusion method; type: functional; settings: read-out: DIZ
[13] = test system: Bacillus cereus; assay: Antibacterial activity against Bacillus cereus at 50 ug/mL after 24 hr by agar disk diffusion method; type: functional; settings: read-out: DIZ

SMILES	diameter of the inhibition zone (DIZ) [1] [mm]	pIC50 [2]	diameter of the inhibition zone (DIZ) [3] [mm]	inhibition of growth at 500 µg/mL [4] [%]	diameter of the inhibition zone (DIZ) [5] [mm]	diameter of the inhibition zone (DIZ) [6] [mm]	growth inhibition (GI) [7]	inhibition of growth at 500 µg/mL [8] [%]	growth inhibition (GI) [9]	zone of inhibition at 50 µg/mL [10] [mm]	zone of inhibition at 50 µg/mL [11] [mm]	zone of inhibition at 50 µg/mL [12] [mm]	zone of inhibition at 50 µg/mL [13] [mm]
O=C1c2cc(CO)cc(O)c2C(=O)c2cccc(O)c21	17.67	3.93	<10	25.4	<10	10.66	Dose-dependent effect	53.7	–	–	–	–	–
O=C1c2ccc(O)cc2C(=O)c2c(O)cc(CO)cc21	14.33	3.66	<10	67.3	<10	<10	–	92.8	Dose-dependent effect	–	–	–	–
Cc1cc(O)c2c(c1)C(=O)c1cccc(O)c1C2=O [CHRYSOPHANOL]	<10	–	<10	21.2	<10	<10	–	22.5	–	–	–	–	–
Cc1cc(O)c2c(c1)C(=O)c1cc(O)cc(O)c1C2=O [EMODIN]	11	4.33	<10	39	<10	10	–	51.7	Dose-dependent effect	–	–	–	–
NC[C@H]1O[C@H](O[C@H]2[C@H](O)[C@@H](O[C@H]3O[C@H](CO)[C@@H](O)[C@H](N)[C@H]3O)[C@H](N)C[C@@H]2N)[C@H](O)[C@@H](O)[C@@H]1O [KANAMYCIN SULFATE]	–	–	–	–	–	–	–	–	–	13	13	12	15
O=C1c2ccccc2C(=O)c2c(O)cc(CO)cc21 [OMEGA-HYDROXYPACHYBASIN]	20	3.91	<10	41.5	<10	11	–	47.3	–	–	–	–	–
Cc1cc(O)c2c(c1)C(=O)c1ccccc1C2=O [PACHYBASIN]	10.33	–	<10	13.9	<10	<10	–	6	–	–	–	–	–
